Test results: ChEMBL document CHEMBL2407075, “Sulphonamido-quinoxalines: search for anticancer agent” (Eur J Med Chem, 2013)

Columns and labels:
Assay type in all cases: functional
OVCAR-8 [1] = assay: Growth inhibition of human OVCAR8 cells assessed as cell growth at 10^-4 M after 48 hrs by sulforhodamine B assay; conditions: OVCAR-8, 48 h, read-out: Activity
UO-31 = assay: Growth inhibition of human UO31 cells assessed as cell growth at 10^-5 M after 48 hrs by sulforhodamine B assay; conditions: UO-31, 48 h, read-out: Activity
SN12C = assay: Growth inhibition of human SN12C cells assessed as cell growth at 10^-5 M after 48 hrs by sulforhodamine B assay; conditions: read-out: Activity
CAKI-1 = assay: Growth inhibition of human CAKI-1 cells assessed as cell growth at 10^-5 M after 48 hrs by sulforhodamine B assay; conditions: CAKI-1, 48 h, read-out: Activity
Procedure, shortened: (§1)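 Five-dose NCI-60 run (0.01, 0.1, 1, 10 and 100 µM, as 10-fold dilutions from a DMSO stock made at 400× the top final level). Cells were grown in RPMI 1640 with 5% FBS and 2 mM glutamine and plated for 24 h. They were then exposed for 48 h at 37 °C and 5% CO2. TCA fixation was followed by SRB staining with A515 read-out. Percent growth was taken relative to time-zero and control plates.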

OVCAR-3 = assay: Growth inhibition of human OVCAR3 cells assessed as cell growth at 10^-5 M after 48 hrs by sulforhodamine B assay; conditions: OVCAR-3, 48 h, read-out: Activity
SK-MEL-5 [2] = assay: Growth inhibition of human SK-MEL-5 cells assessed as cell growth at 10^-5 M after 48 hrs by sulforhodamine B assay; conditions: SK-MEL-5, 48 h, read-out: Activity
COLO 205 = assay: Growth inhibition of human COLO205 cells assessed as cell growth at 10^-5 M after 48 hrs by sulforhodamine B assay; conditions: COLO 205, 48 h, read-out: Activity; procedure, shortened: as §1
MDA-MB-231 = assay: Growth inhibition of human MDA-MB-231 cells assessed as cell growth at 10^-6 M after 48 hrs by sulforhodamine B assay; conditions: MDA-MB-231, 48 h, read-out: Activity
OVCAR-8 [3] = assay: Growth inhibition of human OVCAR8 cells assessed as cell growth at 10^-6 M after 48 hrs by sulforhodamine B assay; conditions: OVCAR-8, 48 h, read-out: Activity
SNB-75 = assay: Growth inhibition of human SNB75 cells assessed as cell growth at 10^-6 M after 48 hrs by sulforhodamine B assay; conditions: SNB-75, 48 h, read-out: Activity
SW-620 = assay: Growth inhibition of human SW620 cells assessed as cell growth at 10^-6 M after 48 hrs by sulforhodamine B assay; conditions: SW-620, 48 h, read-out: Activity
SR = assay: Growth inhibition of human SR cells assessed as cell growth at 10^-6 M after 48 hrs by sulforhodamine B assay; conditions: read-out: Activity
DU-145 [4] = assay: Growth inhibition of human DU145 cells assessed as cell growth at 10^-7 M after 48 hrs by sulforhodamine B assay; conditions: DU-145, 48 h, read-out: Activity; procedure, shortened: as §1
RXF 393 = assay: Growth inhibition of human RXF393 cells assessed as cell growth at 10^-7 M after 48 hrs by sulforhodamine B assay; conditions: RXF 393, 48 h, read-out: Activity
SK-MEL-5 [5] = assay: Growth inhibition of human SK-MEL-5 cells assessed as cell growth at 10^-7 M after 48 hrs by sulforhodamine B assay; conditions: SK-MEL-5, 48 h, read-out: Activity
MDA-MB-435 = assay: Growth inhibition of human MDA-MB-435 cells assessed as cell growth at 10^-7 M after 48 hrs by sulforhodamine B assay; conditions: MDA-MB-435, 48 h, read-out: Activity
HCT-15 [6] = assay: Growth inhibition of human HCT15 cells assessed as cell growth at 10^-7 M after 48 hrs by sulforhodamine B assay; conditions: HCT-15, 48 h, read-out: Activity
Procedure, shortened: (§2)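 Five-dose screen at NCI. Cells in RPMI 1640 with 5% FBS and 2 mM L-glutamine, seeded at 5000–40,000 cells/well and grown 24 h at 37 °C, 5% CO2 before dosing, with time-zero plates TCA-fixed. Drug diluted from DMSO stock to 0.01, 0.1, 1, 10 and 100 µM final, 48 h. Cells fixed with cold TCA (10% final), stained with 0.4% SRB and read at 515 nm. Percent growth from Tz, control and test absorbances; GI50, TGI and LC50 from dose-response curves.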

DU-145 [7] = assay: Growth inhibition of human DU145 cells assessed as cell growth at 10^-8 M after 48 hrs by sulforhodamine B assay; conditions: DU-145, 48 h, read-out: Activity; procedure, shortened: as §1
SK-OV-3 = assay: Growth inhibition of human SKOV3 cells assessed as cell growth at 10^-8 M after 48 hrs by sulforhodamine B assay; conditions: SK-OV-3, 48 h, read-out: Activity
OVCAR-5 = assay: Growth inhibition of human OVCAR5 cells assessed as cell growth at 10^-8 M after 48 hrs by sulforhodamine B assay; conditions: OVCAR-5, 48 h, read-out: Activity
SK-MEL-5 [8] = assay: Growth inhibition of human SK-MEL-5 cells assessed as cell growth at 10^-8 M after 48 hrs by sulforhodamine B assay; conditions: SK-MEL-5, 48 h, read-out: Activity
M14 = assay: Growth inhibition of human M14 cells assessed as cell growth at 10^-8 M after 48 hrs by sulforhodamine B assay; conditions: M14, 48 h, read-out: Activity
Malme-3M = assay: Growth inhibition of human MALME-3M cells assessed as cell growth at 10^-8 M after 48 hrs by sulforhodamine B assay; conditions: read-out: Activity
[9] = Growth inhibition of human EKVX cells assessed as cell growth at 10^-8 M after 48 hrs by sulforhodamine B assay; conditions: read-out: Activity; procedure, shortened: as §2
MOLT-4 = assay: Growth inhibition of human MOLT4 cells assessed as cell growth at 10^-8 M after 48 hrs by sulforhodamine B assay; conditions: MOLT-4, 48 h, read-out: Activity
MCF7 = assay: Growth inhibition of human MCF7 cells after 48 hrs by sulforhodamine B assay; conditions: MCF7, 48 h; for CC50: read-out: LC50 (the source's name)
Procedure, shortened: (§3)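 Adherent cells in RPMI 1640 with 5% FBS and 2 mM L-glutamine were plated at 5000–40,000 cells/well and grown 24 h. Five concentrations (0.01–100 µM, DMSO stock) were added for 48 h at 37 °C. Cells were fixed with cold TCA (10% final) and stained with SRB, read at 515 nm. GI50 came from log concentration–growth curves against time-zero and control plates.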

OVCAR-4 = assay: Growth inhibition of human OVCAR4 cells after 48 hrs by sulforhodamine B assay; conditions: OVCAR-4, 48 h; for CC50: read-out: LC50 (the source's name)
Procedure, shortened: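 Five-dose NCI 60 screen at 0.01, 0.1, 1, 10 and 100 µM, 48 h exposure after 24 h preincubation, in RPMI 1640 with 5% FBS and 2 mM glutamine. Fixed with TCA (10% final for adherent cells, 16% for suspension cells), stained with SRB, A515 read. Percent growth uses time-zero (Tz), control and treated plates. GI50, TGI and LC50 are read from the dose-response curves.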

HCT-15 [10] = assay: Growth inhibition of human HCT15 cells after 48 hrs by sulforhodamine B assay; conditions: HCT-15, 48 h; for CC50: read-out: LC50 (the source's name); procedure, shortened: as §3

| Compound | growth at 100 µM (OVCAR-8 [1]) | growth at 10 µM (UO-31) | growth at 10 µM (SN12C) | growth at 10 µM (CAKI-1) | growth at 10 µM (OVCAR-3) | growth at 10 µM (SK-MEL-5 [2]) | growth at 10 µM (COLO 205) | growth at 1 µM (MDA-MB-231) | growth at 1 µM (OVCAR-8 [3]) | growth at 1 µM (SNB-75) | growth at 1 µM (SW-620) | growth at 1 µM (SR) | growth at 0.1 µM (DU-145 [4]) | growth at 0.1 µM (RXF 393) | growth at 0.1 µM (SK-MEL-5 [5]) | growth at 0.1 µM (MDA-MB-435) | growth at 0.1 µM (HCT-15 [6]) | growth at 0.01 µM (DU-145 [7]) | growth at 0.01 µM (SK-OV-3) | growth at 0.01 µM (OVCAR-5) | other results |
| --- | --- | --- | --- | --- | --- | --- | --- | --- | --- | --- | --- | --- | --- | --- | --- | --- | --- | --- | --- | --- | --- |
| O=S(=O)(Nc1ccccn1)c1ccc2nc(-c3ccccc3)c(-c3ccccc3)nc2c1 | 46% | -5% | 26% | -11% | -32% | -93% | -73% | 89% | 85% | 75% | 87% | 66% | 99% | 109% | 92% | 102% | 98% | 102% | 97% | 93% | growth at 0.01 µM (SK-MEL-5 [8]): 95%; growth at 0.01 µM (M14): 96%; growth at 0.01 µM (Malme-3M): 97%; growth at 0.01 µM [9]: 100%; growth at 0.01 µM (MOLT-4): 96%; GI50 (MCF7): 2.18 µM; CC50 (MCF7): > 100 µM; GI50 (OVCAR-4): 2.79 µM; TGI (OVCAR-4): > 100 µM; CC50 (OVCAR-4): > 100 µM; TGI (HCT-15 [10]): > 100 µM; CC50 (HCT-15 [10]): > 100 µM |
| O=S(=O)(Nc1ccc(Cl)cc1)c1ccc2nc(-c3ccccc3)c(-c3ccccc3)nc2c1 | 72% | 6% | 21% | -35% | -41% | -99% | -11% | 83% | 92% | 69% | 88% | 81% | 99% | 103% | 95% | 92% | 98% | 105% | 95% | 95% | growth at 0.01 µM (SK-MEL-5 [8]): 95%; growth at 0.01 µM (M14): 95%; growth at 0.01 µM (Malme-3M): 106%; growth at 0.01 µM [9]: 97%; growth at 0.01 µM (MOLT-4): 97%; CC50 (MCF7): > 100 µM; TGI (OVCAR-4): > 100 µM; CC50 (OVCAR-4): > 100 µM; TGI (HCT-15 [10]): > 100 µM; CC50 (HCT-15 [10]): > 100 µM |
